Source: PubChem
Compounds with a hit are over-represented: about 0.72% of the library has one in this group of screens.
mIAP inh = blocks mouse intestinal alkaline phosphatase. actives 0.2% (n = 330,000). inhibition, % at 10 µM. purified mouse IAP, CDP-Star luminescence, 30 min. AID 2806;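 active = inhibition of at least 40% at 10 µM in the primary screen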
hIAP inh = blocks human intestinal alkaline phosphatase; P09923; purified IAP, CDP-Star luminescence, 30 min; actives 0.12% (n = 330,000); inhibition, % at 10 µM;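 active = inhibition reaching a set limit with compound at 10 µM in the primary screen, cut at about 35% in these data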
Target sequence (P09923 whole entry, looked up): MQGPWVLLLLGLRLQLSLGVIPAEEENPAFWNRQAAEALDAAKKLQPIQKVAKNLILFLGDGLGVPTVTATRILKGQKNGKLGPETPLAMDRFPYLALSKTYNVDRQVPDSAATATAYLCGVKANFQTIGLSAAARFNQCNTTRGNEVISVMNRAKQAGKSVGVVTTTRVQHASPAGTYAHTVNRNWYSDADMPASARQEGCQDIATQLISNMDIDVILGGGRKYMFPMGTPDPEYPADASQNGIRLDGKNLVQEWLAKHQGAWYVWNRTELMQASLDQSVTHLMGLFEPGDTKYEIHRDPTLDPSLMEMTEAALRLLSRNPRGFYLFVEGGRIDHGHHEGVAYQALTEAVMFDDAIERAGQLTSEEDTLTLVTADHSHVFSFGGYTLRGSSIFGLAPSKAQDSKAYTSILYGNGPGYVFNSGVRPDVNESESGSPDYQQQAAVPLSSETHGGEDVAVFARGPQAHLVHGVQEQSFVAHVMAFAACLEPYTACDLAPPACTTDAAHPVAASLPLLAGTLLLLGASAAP
hIAP activ = human IAP activation | P09923 | purified human IAP, CDP-Star luminescence, 30 min; stronger effect = higher value; 1 = vehicle-only enzyme, 0 = enzyme-free background | activation factor at 10 µM | actives 0.16% (n = 330,000) | AID 2524;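 active = activation factor of the enzyme at least 2-fold when tested at 20 µM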
bIAP act = intestinal alkaline phosphatase (bovine) activation | purified bovine IAP, CDP-star luminescence, 30 min; stronger effect = higher value; fold of DMSO-control signal, blank-subtracted | activation factor at 20 µM | actives 0.17% (n = 200,000) | AID 1016;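 active = activation factor of 2 or more at 20 µM, a signal rise over negative controls twice the positive control's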
mIAP activ = increases mouse intestinal alkaline phosphatase activity | muIAP, CDP-Star luminescence, 30 min; stronger effect = higher value; 1 = vehicle-only enzyme signal, 0 = enzyme-free wells | activation factor at 10 µM | actives 0.24% (n = 330,000);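 active = activation factor of at least 2 at 20 µM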
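Assay system: mouse IAP enzyme; reagent: chemiluminescent substrate CDP-Star; dosing: test compounds delivered from DMSO solution; schedule: 30 min at room temperature; measured by: luminescence from enzymatic CDP-Star hydrolysis; controls: DMSO-only wells and no-enzyme negative control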
bIAP inhibitor = blocks bovine intestinal alkaline phosphatase activity. purified bovine IAP, CDP-star luminescence, 30 min. 190,000 tested, under 10 active. inhibition, % at 20 µM;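 active = over 50% inhibition of intestinal alkaline phosphatase at 20 µM in the single-dose screen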
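Assay system – bovine IAP enzyme · Quantity – bovine IAP at 1/65,000,000 final dilution · Detection – CDP-star luminescence signal · Times – 30 min reaction at room temperature · Also added – CDP-star substrate at 30 µM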
mIAP inh confirm = mouse IAP inhibition confirmation. shares compounds with mIAP inh. purified mouse IAP, CDP-Star luminescence, 30 min. inhibition, % at 10 µM. actives 4.7% (n = 11,000). AID 434971;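 active = inhibition of at least 40% at 10 µM in either of the two replicates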
Of the large screens only hits and unclear results are named; the others gave an inactive call (follow-up assays come after a bar, where shown).

CC1CCC(C#N)(N(C)C(=O)CSc2nnc(C3CC3)n2C2CC2)CC1 (stereo unspecified)	none (no result: bIAP act, bIAP inhibitor)
O=C1/C(=C/C=C/c2ccco2)SC(=S)N1NS(=O)(=O)c1ccccc1	mIAP inh 84 (no result: bIAP act, bIAP inhibitor) | mIAP inh confirm 91
N=C1S/C(=C\c2ccco2)C(=O)N1c1ccc2c(c1)OCO2	mIAP inh 52 | mIAP inh confirm 78
C#CCOCCOCCOCCNc1nc(N2CCN(C(=O)CCCCCCCCCCNC(=O)[C@H](CCCCN)n3cc(C[C@@H](C)CC)nn3)CC2)nc(N2CCN(C(=O)CCCCCCCCCCNC(=O)[C@H](CCCN=C(N)N)n3cc(C[C@@H](C)CC)nn3)CC2)n1	none (no result: bIAP act, bIAP inhibitor)
C#CCOCCOCCOCCNc1nc(N2CCOCC2)nc(N2CCN(C(=O)CCCCCCCCCCNC(=O)[C@H]([C@@H](C)CC)n3cc(CCCCN=C(N)N)nn3)CC2)n1	mIAP activ 2.5 (no result: bIAP act, bIAP inhibitor) | mIAP inh confirm inactive
CCOC(=O)N1CCN(C(=O)/C(=C/c2cccs2)NC(=O)c2cccs2)CC1	none
O=C(CCl)Nc1nc(-c2ccco2)c(-c2ccco2)s1	mIAP inh 77 | mIAP inh confirm 74
NC(=O)c1sc2nc3c(c(-c4ccco4)c2c1N)CCC3	mIAP inh 43 | mIAP inh confirm 57
O=C(NC1CCCC1)C(c1ccc(F)cc1)N(Cc1ccc(F)cc1)C(=O)c1ccn[nH]1 (stereo unspecified)	bIAP act 2.4, mIAP activ 2.2 | mIAP inh confirm inactive
Cc1c(NC(=O)COC(=O)c2cccn2C)c(=O)n(-c2ccccc2)n1C	none (no result: bIAP act, bIAP inhibitor)
S=C(NCc1ccccc1)Nc1ccc(Cl)cc1	none
O=C(Nc1ccc(Cl)c(C(F)(F)F)c1)NC1CC2CCCC(C1)N2Cc1ccccc1 (stereo unspecified)	bIAP act 2.3, mIAP activ 8.9 | mIAP inh confirm inactive
Cc1ccc(N/C(N)=N/c2nc3c(c(=O)[nH]2)CCCC3)c(C)c1	none
C=CCc1cccc2cc(C(=O)NNC(=O)CC#N)c(=O)oc12	mIAP inh 45 (no result: bIAP act, bIAP inhibitor) | mIAP inh confirm 55
O=c1oc(/C=C/c2ccco2)nc2sc3c(c12)CCC3	mIAP inh 63 | mIAP inh confirm 62
NC(=O)c1sc2nc(-c3ccco3)ccc2c1N	mIAP inh 44 | mIAP inh confirm 52
COc1ccc(NC(=O)Nc2ccc3c(c2)N(C)C(=O)CS3)cc1Cl	none
CCOc1ccc(CNC2CCCc3ccccc32)cc1 (stereo unspecified)	none
O=C(NCc1ccc2c(c1)CCO2)Nc1cccc(C(F)(F)F)c1	mIAP activ 3.8 (no result: bIAP act, bIAP inhibitor) | mIAP inh confirm inactive
O=C(NCc1cccnc1)Nc1cccc(C(F)(F)F)c1	none (no result: bIAP act, bIAP inhibitor)
Cc1ccc(NC(=O)CN(C)S(=O)(=O)c2ccc3[nH]c(=O)oc3c2)c(C)c1	mIAP inh 63 (no result: bIAP act, bIAP inhibitor) | mIAP inh confirm 88
N#Cc1c(SCC(=O)Nc2ccc(C(F)(F)F)cc2)sc2c(O)cc(=O)[nH]c12	none (no result: bIAP act, bIAP inhibitor)
CN(c1ccc(F)cc1)S(=O)(=O)c1ccc(Cl)c(C(=O)NCc2ccco2)c1	none (no result: bIAP act, bIAP inhibitor)
Cc1ccc(Cl)c(NC(=O)COC(=O)c2nn(-c3ccccc3)cc2O)c1Cl	none (no result: bIAP act, bIAP inhibitor)
CCc1ccc(NC(=O)CN(C)S(=O)(=O)c2ccc3[nH]c(=O)oc3c2)cc1	mIAP inh 50 (no result: bIAP act, bIAP inhibitor) | mIAP inh confirm 61
CC(C(=O)O)N1C(=O)/C(=C/C=C/c2ccco2)SC1=S (stereo unspecified)	mIAP inh 54 | mIAP inh confirm 58
CN(CC(=O)Nc1cccc(Cl)c1)S(=O)(=O)c1ccc2[nH]c(=O)oc2c1	mIAP inh 58 (no result: bIAP act, bIAP inhibitor) | mIAP inh confirm 74
CCOC(=O)c1ccc(NC(=S)NC(=O)C2CCCC2)cc1	none (no result: bIAP act, bIAP inhibitor)
COc1cc(/C=C/C(=O)CC(=O)/C=C/c2ccc(O)c(OC)c2)ccc1O	mIAP inh 58 (no result: hIAP inh, hIAP activ) | mIAP inh confirm 49
CCN(CC)CCN(C(=O)Cn1nnc(-c2ccc(C)o2)n1)C(C(=O)NC1CCCC1)c1ccc(F)cc1 (stereo unspecified)	none (no result: bIAP act, bIAP inhibitor)
COc1cc(OC)c(NC(=O)CN(C)S(=O)(=O)c2ccc3[nH]c(=O)oc3c2)cc1Cl	mIAP inh 64 (no result: bIAP act, bIAP inhibitor) | mIAP inh confirm 86
Cc1ccc(S(=O)(=O)N[C@@H](C)C(=O)N2CCC(C(=O)N[C@@H](Cc3ccccc3)C(=O)O)CC2)cc1	none (no result: bIAP act, bIAP inhibitor)
O=C(O)c1cccc(NS(=O)(=O)c2cc(S(=O)(=O)c3ccc(Cl)cc3)ccc2Cl)c1	none (no result: bIAP act, bIAP inhibitor)
Cc1ccc(C2CC(=O)N3CN(c4ccc(Br)cc4)CSC3=C2C#N)o1 (stereo unspecified)	mIAP inh 61 | mIAP inh confirm 63
Cc1ccc(CN2CCN(/N=C/c3cccs3)CC2)cc1	none
O=C(CSc1n[nH]c(-c2ccccc2)n1)c1ccc(O)c(O)c1	mIAP inh 65 (no result: bIAP inhibitor) | mIAP inh confirm 69
C#CCOCCOCCOCCNc1nc(N2CCN(C(=O)CCCCCCCCCCNC(=O)[C@H]([C@@H](C)CC)n3cc(CCCCN=C(N)N)nn3)CC2)nc(N2CCN(C(=O)CCCCCCCCCCNC(=O)[C@H](CCCN=C(N)N)n3cc(C[C@@H](C)CC)nn3)CC2)n1	mIAP activ 4.4 (no result: bIAP act, bIAP inhibitor) | mIAP inh confirm inactive
